In PubChem BioAssay AID652255 (Vanderbilt Specialized Chemistry Center, 2013):
Active and inactive are the calls of the source. No rule for the calls is given here.

Target: Proteinase-activated receptor 1 (Homo sapiens) (UniProt P25116)
Assay: PAR1 antagonism in human platelets, dose response, selectivity assay for PAR4 antagonist project, cell-based, CRC, P-selectin flow cytometry (AID 652255)
Conditions: Washed human platelets, PAR1-AP P-selectin flow cytometry
Method in brief: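 Material – washed platelets labelled with antibody · Dosing – antagonist exposure with 0.5% DMSO final · Schedule – 5 min label, 5 min compound, 10 min agonist · Benchmarks – vehicle (DMSO) control · Signal – flow cytometry fluorescence intensity, 100,000 platelet-gated events, paraformaldehyde-fixed · Probe or stimulus – PAR1 activating peptide (PAR1-AP) as agonist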

Chain of Proteinase-activated receptor 1 (Homo sapiens) (P25116 whole entry, looked up): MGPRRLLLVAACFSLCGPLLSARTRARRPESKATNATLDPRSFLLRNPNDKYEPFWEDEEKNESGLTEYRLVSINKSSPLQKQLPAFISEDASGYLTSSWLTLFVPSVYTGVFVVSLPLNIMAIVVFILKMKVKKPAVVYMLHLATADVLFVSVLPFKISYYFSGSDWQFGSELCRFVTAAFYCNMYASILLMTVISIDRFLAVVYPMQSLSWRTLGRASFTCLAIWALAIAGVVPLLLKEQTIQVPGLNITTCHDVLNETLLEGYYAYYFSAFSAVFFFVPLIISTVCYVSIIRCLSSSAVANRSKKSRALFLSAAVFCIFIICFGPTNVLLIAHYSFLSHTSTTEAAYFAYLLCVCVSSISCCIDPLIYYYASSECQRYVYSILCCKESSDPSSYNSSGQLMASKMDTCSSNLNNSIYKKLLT

Row | SMILES | max inhibition (stronger effect = higher value) [%] | IC50
1 | COc1ccc(COc2ccc(C(=O)NCCC(C)(C)C)cc2)cc1 | 57.1 | 
2 | CCCOCc1c(-c2ccccc2)c2cc([N+](=O)[O-])ccc2n1C |  | inactive
